From ChEMBL document CHEMBL4014261, “Design, Synthesis, and Antimicrobial Evaluation of a Novel Bone-Targeting Bisphosphonate-Ciprofloxacin Conjugate for the Treatment of Osteomyelitis Biofilms” (J Med Chem, 2017)
Converted amounts (≈) assume the structure as drawn. The source made the active and inactive calls. The rule behind the calls is not given here.

Legend:
[1] = test system: Staphylococcus aureus; test: Antibacterial activity against methicillin-sensitive Staphylococcus aureus isolate 1 planktonic cells after 24 hrs by microdilution assay; type: functional; conditions: isolate 1, 24 h
Method in brief: (§1)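 Planktonic cells at 1 × 10^5 CFU/mL were exposed to compound, and A580 was read at 0 h and after 24 h at 37 °C with shaking. Controls were medium plus microbes, with 1% (v/v) DMSO where the solvent was used. Relative cell number was calculated against the control. Results were confirmed by subculture in fresh medium (48 h, 37 °C) and plating. Conjugate concentrations were expressed as parent-antibiotic equivalents.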

[2] = test system: Staphylococcus aureus; test: Antibacterial activity against methicillin-sensitive Staphylococcus aureus isolate 3 planktonic cells after 24 hrs by microdilution assay; type: functional; conditions: isolate 3, 24 h; method in brief: as §1
[3] = test system: Staphylococcus aureus; test: Antibacterial activity against methicillin-sensitive Staphylococcus aureus isolate 4 planktonic cells after 24 hrs by microdilution assay; type: functional; conditions: isolate 4, 24 h; method in brief: as §1
[4] = test system: Staphylococcus aureus; test: Antibacterial activity against methicillin-sensitive Staphylococcus aureus isolate 5 planktonic cells after 24 hrs by microdilution assay; type: functional; conditions: isolate 5, 24 h; method in brief: as §1
[5] = test system: Staphylococcus aureus; test: Antibacterial activity against methicillin-resistant Staphylococcus aureus MR4-CIPS planktonic cells after 24 hrs by microdilution assay; type: functional
Method in brief: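 Broth microdilution: 100 µL of 1 × 10^5 CFU/mL inoculum with graded compound concentrations, read at 580 nm before and after 24 h at 37 °C with shaking to prevent biofilm formation. Relative cell number is taken against medium + microbes controls, with 1% DMSO in the ciprofloxacin control. Growth is confirmed by 48 h subculture in fresh medium and by plating. MIC is expressed as parent-antibiotic equivalents.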

[6] = test system: Staphylococcus aureus; test: Antibacterial activity against methicillin-sensitive Staphylococcus aureus ATCC 6538 planktonic cells at pH 5 after 24 hrs by microdilution method; type: functional; conditions: ATCC 6538, 24 h
Method in brief: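 Planktonic ATCC 6538 was tested by microdilution in medium adjusted to pH 5 or pH 7.4 with KOH or HCl, with pH checked by universal indicator. MIC50 was determined at each pH.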

[7] = test system: Staphylococcus aureus; test: Bactericidal activity against methicillin-sensitive Staphylococcus aureus ATCC 6538 planktonic cells assessed as reduction in bacterial growth at 31.25 ug/ml up to 1 hr by time kill assay relative to control; type: functional; design: scale not given: the % may be the effect or the level left
Method in brief: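 Time-kill per CLSI on planktonic cultures, set up as the microdilution assay: 1 × 10^5 CFU/mL, 37 °C with shaking. A580 is read at 0, 1, 2, 4, 8, 16 and 24 h, and growth is expressed relative to untreated medium + microbes control. Concentrations are parent-antibiotic equivalents.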

[8] = test system: Staphylococcus aureus; test: Bactericidal activity against Staphylococcus aureus ATCC 6538 biofilm using polystyrene as substrate assessed as reduction in colony forming units after 24 hrs; type: functional
Method in brief: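 Biofilms were started from a 1 McFarland suspension, allowed to adhere 4 h at 37 °C on HA discs or polystyrene well bottoms, then rinsed. They were exposed 24 h at 37 °C to TSB containing 0.24–125 mg/L compound. Cells were detached in 0.5% saponin by 1 min vortexing, serially diluted and plated on Columbia (S. aureus) or MacConkey (P. aeruginosa) agar, 37 °C, 24 h. Read-out was mean CFU/mm² ± SEM; HA area was measured by X-ray tomography.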

[9] = test system: Staphylococcus aureus; test: Antibiofilm activity against Staphylococcus aureus ATCC 6538 assessed as reduction in bacterial adherence to HA at 15.6 to 250 ug/ml pretreated with HA for 24 hrs followed by organism inoculation measured after 24 hrs; type: functional
Method in brief: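 HA spherules (final 10 mg/mL) in TSB were preincubated 24 h at 37 °C with shaking with compound (final 0.12–250 mg/L), then pelleted and the supernatant discarded. They were inoculated with 1 mL S. aureus at 10^5 CFU/mL. A580 was read at 0 and 24 h (37 °C, shaking) against controls without spherules and spherules without compound; spherules were also plated for CFU.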

[10] = test system: Staphylococcus aureus; test: Antibiofilm activity against Staphylococcus aureus ATCC 6538 assessed as CFU counts at 1 ug/mL pretreated with HA for 24 hrs followed by organism inoculation measured after 24 hrs (reference value: 4.5 x 10^10CFU); type: functional
Method in brief: (§2)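 HA discs were soaked 24 h at 37 °C in 2 mL compound solution, with DMSO or phosphate-buffer controls, then rinsed 3× with sterile water. Discs were inoculated with 2 mL of 0.5 McFarland S. aureus ATCC 6538 for biofilm formation. Biofilm CFU were counted after 24 h growth.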

[11] = test system: Staphylococcus aureus; test: Antibiofilm activity against Staphylococcus aureus ATCC 6538 assessed as CFU counts at 5 ug/mL pretreated with HA for 24 hrs followed by organism inoculation measured after 24 hrs (reference value: 4.5 x 10^10CFU); type: functional; method in brief: as §2
[12] = test system: Staphylococcus aureus; test: Antibiofilm activity against Staphylococcus aureus ATCC 6538 assessed as CFU counts at 10 ug/mL pretreated with HA for 24 hrs followed by organism inoculation measured after 24 hrs (reference value: 4.5 x 10^10CFU); type: functional; method in brief: as §2
[13] = test system: Staphylococcus aureus; test: Antibiofilm activity against Staphylococcus aureus ATCC 6538 assessed as CFU counts at 50 ug/mL pretreated with HA for 24 hrs followed by organism inoculation measured after 24 hrs (reference value: 4.5 x 10^10CFU); type: functional; method in brief: as §2
[14] = test system: Staphylococcus aureus; test: Antibiofilm activity against Staphylococcus aureus ATCC 6538 assessed as CFU counts at 100 ug/mL pretreated with HA for 24 hrs followed by organism inoculation measured after 24 hrs (reference value: 4.5 x 10^10CFU); type: functional; method in brief: as §2
[15] = test system: Staphylococcus aureus; test: Antibiofilm activity against Staphylococcus aureus ATCC 6538 assessed as CFU counts at 200 ug/mL pretreated with HA for 24 hrs followed by organism inoculation measured after 24 hrs (reference value: 4.5 x 10^10CFU); type: functional
[16] = test system: Staphylococcus aureus; test: Antibiofilm activity against Staphylococcus aureus ATCC 6538 assessed as CFU counts at 400 ug/mL pretreated with HA for 24 hrs followed by organism inoculation measured after 24 hrs (reference value: 4.5 x 10^10CFU); type: functional
[17] = test system: Staphylococcus aureus; test: Potency index, ratio of ciprofloxacin bactericidal concentration to compound bactericidal concentration for Staphylococcus aureus ATCC 6538; type: functional
[18] = test system: Aggregatibacter actinomycetemcomitans; test: Antibiofilm activity against Aggregatibacter actinomycetemcomitans infected in jawbone peri-implant osteomyelitis Sprague-Dawley rat model assessed as reduction in bacterial count in bone at 10 mg/kg, ip single dose measured after 1 week post pharmacotherapy; type: functional; design: scale not given: the % may be the effect or the level left
Method in brief: (§3)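 Rats carried two titanium implants each, preinoculated with A. actinomycetemcomitans D7S-1 biofilm (10^9 CFU), placed bilaterally in palatal bone. One week after surgery, randomized groups received i.p. doses in sterile saline; the negative control was endotoxin-free saline. One week after treatment, 1 cm² peri-implant tissue and bone were homogenized in 0.5% saponin, serially diluted 10-fold and spread-plated on modified TSB (37 °C, 5% CO2, 48 h). Read-out was CFU/g and mean log10 reduction; analysts were blinded.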

[19] = test system: Aggregatibacter actinomycetemcomitans; test: Antibiofilm activity against Aggregatibacter actinomycetemcomitans infected in jawbone peri-implant osteomyelitis Sprague-Dawley rat model assessed as reduction in bacterial count in bone at 0.1 to 1 mg/kg, ip single dose measured after 1 week post pharmacotherapy; type: functional, organism-based; method in brief: as §3
[20] = test system: Rattus norvegicus; test: Toxicity in jawbone peri-implant osteomyelitis Sprague-Dawley rat model infected with Aggregatibacter actinomycetemcomitans assessed as cutaneous injection-site reactions at 0.1 to 10 mg/kg, ip single dose measured after 1 week post pharmacotherapy; type: organism-based; conditions: in vivo, 168 h
Method in brief: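 Rats bearing infected palatal implants received i.p. dosing in sterile saline. They were observed during therapy for cutaneous injection-site reactions, inflammation and gross tolerability issues, and were euthanized one week after pharmacotherapy.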

Structure (SMILES): O=C(O)c1cn(C2CC2)c2cc(N3CCN(C(=O)Oc4ccc(CC(P(=O)(O)O)P(=O)(O)O)cc4)CC3)c(F)cc2c1=O
- MIC [1]: 3.9 µg/mL (≈ 6.1 µM)
- MIC [2]: 0.49 µg/mL (≈ 0.766 µM)
- MIC [3]: 3.9 µg/mL (≈ 6.1 µM)
- MIC [4]: 1.9 µg/mL (≈ 2.97 µM)
- MIC [5]: 15.6 µg/mL (≈ 24.4 µM)
- MIC50 [6]: 7.81 µg/mL (≈ 12.2 µM)
- MIC90 [6]: 31.2 µg/mL (≈ 48.9 µM)
- Activity [7]: 100%
- MBIC50 [8]: 15.6 to 31.2 µg/mL
- Activity [9]: Active
- Activity [10]: 7.1 ×10¹⁰ CFU
- Activity [11]: 3.3 ×10⁹ CFU
- Activity [12]: Active
- Activity [13]: Active
- Activity [14]: Active
- Activity [15]: Active
- Activity [16]: Active
- Ratio [17]: 20
- Activity [18]: 99%
- Activity [19]: Active
- Activity [20]: Non-Toxic
